Results published in PMC10413833 (ACS Omega, 2023).
Converted amounts (≈) assume the structure as drawn.

What was measured:
[1] = tested on: MRSA1; assay: In vivo antibacterial activity, survival of MRSA1 infected mice; parameters: species or system BALB/c mice; settings: for survival (%): final survival rate after 7 days
Procedure, shortened: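 Female BALB/c mice (6–8 weeks, 18-22 g) were housed under SPF conditions. They were infected via the tail vein with 0.1 mL of a Columbia broth culture of clinical MRSA1 diluted to OD600 1.5. One hour later, test compound or vancomycin was given IV at 2.5, 10 or 40 mg/kg; an untreated model group was included. Deaths were recorded daily for 7 days to build survival curves. Tissues were examined by H&E histology.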

[2] = tested on: MRSA2; assay: In vitro antibacterial activity; format: cell-based, Staphylococcus aureus
[3] = comparison value for vancomycin ref 18, 19; cited from earlier work
[4] = tested on: MRSA5; assay: In vitro antibacterial activity; format: cell-based; settings: Staphylococcus aureus
[5] = tested on: MRSA3; assay: In vitro antibacterial activity; format: cell-based; settings: Staphylococcus aureus
[6] = tested on: MRSA4; assay: In vitro antibacterial activity; format: cell-based; settings: Staphylococcus aureus
[7] = tested on: MRSA1; assay: In vitro antibacterial activity; format: cell-based; settings: Staphylococcus aureus

## CN[C@H](CC(C)C)C(=O)N[C@H]1C(=O)N[C@@H](CC(N)=O)C(=O)N[C@H]2C(=O)N[C@H]3C(=O)N[C@H](C(=O)N[C@H](C(=O)O)c4cc(O)cc(O)c4-c4cc3ccc4O)[C@H](O)c3ccc(c(Cl)c3)Oc3cc2cc(c3O[C@@H]2O[C@H](CO)[C@@H](O)[C@H](O)[C@H]2O[C@H]2C[C@](C)(N)[C@H](O)[C@H](C)O2)Oc2ccc(cc2Cl)[C@H]1O [vancomycin]
[1]; 2.5 mg/kg (low-dose)
  survival (%): 0%
[1]; 2.5 mg/kg via tail vein, day1, 6 mice
  number of mice surviving: 3
[1]; 2.5 mg/kg via tail vein, day2, 6 mice
  number of mice surviving: 2
[1]; 2.5 mg/kg via tail vein, day3, 6 mice
  number of mice surviving: 2
[1]; 2.5 mg/kg via tail vein, day4, 6 mice
  number of mice surviving: 2
[1]; 2.5 mg/kg via tail vein, day5, 6 mice
  number of mice surviving: 1
[1]; 2.5 mg/kg via tail vein, day6, 6 mice
  number of mice surviving: 1
[1]; 2.5 mg/kg via tail vein, day7, 6 mice
  number of mice surviving: 0
[1]; 10 mg/kg (medium-dose)
  survival (%): 16.7%
[1]; 10 mg/kg via tail vein, day1, 6 mice
  number of mice surviving: 6
[1]; 10 mg/kg via tail vein, day2, 6 mice
  number of mice surviving: 5
[1]; 10 mg/kg via tail vein, day3, 6 mice
  number of mice surviving: 2
[1]; 10 mg/kg via tail vein, day4, 6 mice
  number of mice surviving: 2
[1]; 10 mg/kg via tail vein, day5, 6 mice
  number of mice surviving: 2
[1]; 10 mg/kg via tail vein, day6, 6 mice
  number of mice surviving: 1
[1]; 10 mg/kg via tail vein, day7, 6 mice
  number of mice surviving: 1
[1]; 40 mg/kg (high-dose)
  survival (%): 33.3%
[1]; 40 mg/kg via tail vein, day1, 6 mice
  number of mice surviving: 5
[1]; 40 mg/kg via tail vein, day2, 6 mice
  number of mice surviving: 5
[1]; 40 mg/kg via tail vein, day3, 6 mice
  number of mice surviving: 5
[1]; 40 mg/kg via tail vein, day4, 6 mice
  number of mice surviving: 4
[1]; 40 mg/kg via tail vein, day5, 6 mice
  number of mice surviving: 2
[1]; 40 mg/kg via tail vein, day6, 6 mice
  number of mice surviving: 2
[1]; 40 mg/kg via tail vein, day7, 6 mice
  number of mice surviving: 2
[1]; Mus musculus
  ED50: 59.7 mg/kg
[1]; high-dose (40 mg/kg)
  kidney infection, H&E staining: severe kidney infection
[1]; low-dose (2.5 mg/kg)
  kidney infection, H&E staining: severe kidney infection
[1]; medium-dose (10 mg/kg)
  kidney infection, H&E staining: severe kidney infection
[2]; Staphylococcus aureus
  MIC: > 512 µg/mL
[2]; clinical isolate MRSA2
  MIC: >512 µg/mL
[3]
  half-life (T1/2): 4.3 ± 1.9 h
[4]
  MIC: 256 µg/mL (≈ 177 µM)
[5]
  MIC: 512 µg/mL (≈ 353 µM)
[6]
  MIC: 256 µg/mL (≈ 177 µM)
[7]
  MIC: 256 µg/mL (≈ 177 µM)
